Data from PMC3667888 (Channels, 2013).
Substitutions are numbered along the chain they refer to.

Tests used:
Format in all cases: cell-based
[1] = target: T1, Kv4.2 L313F mutant channels (co-injected with KChIP1b) (Rattus norvegicus, UniProt Q63881, L313F); assay: Two-electrode voltage clamp, L313F mutant Kv4.2/KChIP1b in Xenopus oocytes; conditions: 10 µM AA
T1 sequence (Q63881 1-630 L313F): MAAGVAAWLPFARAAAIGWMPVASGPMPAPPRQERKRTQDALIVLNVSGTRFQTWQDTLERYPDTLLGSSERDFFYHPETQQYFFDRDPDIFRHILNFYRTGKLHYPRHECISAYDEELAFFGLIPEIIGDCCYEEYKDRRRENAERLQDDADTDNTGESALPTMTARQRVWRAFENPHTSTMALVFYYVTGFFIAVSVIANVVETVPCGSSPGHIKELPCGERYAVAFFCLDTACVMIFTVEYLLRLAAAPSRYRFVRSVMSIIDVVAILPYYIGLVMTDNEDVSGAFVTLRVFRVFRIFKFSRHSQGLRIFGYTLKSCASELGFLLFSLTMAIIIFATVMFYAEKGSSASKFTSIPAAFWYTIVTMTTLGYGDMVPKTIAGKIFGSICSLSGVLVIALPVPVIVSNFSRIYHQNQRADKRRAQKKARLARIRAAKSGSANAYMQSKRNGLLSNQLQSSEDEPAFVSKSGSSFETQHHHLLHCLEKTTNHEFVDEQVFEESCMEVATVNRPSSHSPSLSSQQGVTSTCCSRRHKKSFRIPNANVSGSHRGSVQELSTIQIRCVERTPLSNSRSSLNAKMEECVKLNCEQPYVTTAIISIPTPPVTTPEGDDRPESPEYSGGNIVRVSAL
Summary of the method: (§1)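 Rat Kv4.2 (WT or QuikChange mutant) RNA co-injected equimolar with KChIP1b, 5–10 ng/oocyte, into Xenopus oocytes held 1–5 d at 17–19 °C. Two-electrode voltage clamp at room temperature in perfused Na/K methanesulfonate HEPES saline, pH 7.4–7.5, with P/−4 or P/−6 leak subtraction. Peak current at +40 mV (from −90 mV) after 10 min of 10 μM AA is expressed relative to pre-AA current. Mean ± SE, n = cells.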

[2] = target: T2, Kv4.2 V261F/K318Q double mutant channels (co-injected with KChIP1b) (Rattus norvegicus, UniProt Q63881, K318Q/V261F)
T2 sequence (Q63881 1-630 V261F/K318Q): T1 sequence (Q63881 1-630 L313F) with V261F, F313L, K318Q
Summary of the method: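 Xenopus oocytes co-expressing rat Kv4.2 (WT or mutant) with equimolar KChIP1b were recorded by two-electrode voltage clamp at room temperature. Peak conductance was calculated as G = I/(Vm − Vh), with Vh = −100 mV, and normalized to each cell's Gmax. It was plotted against step potential without and with 10 μM AA and fit to a first-order Boltzmann function to give V1/2 and slope.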

[3] = system: Kv1.2/Kv2.1 chimeric channel; assay: Two-electrode voltage clamp of Kv1.2/2.1 chimera K+ currents in Xenopus oocytes; conditions: 10 µM AA
[4] = target: T3, Kv4.2 K318R mutant channels (co-injected with KChIP1b) (Rattus norvegicus, UniProt Q63881, K318R); assay: Two-electrode voltage clamp, K318R mutant Kv4.2/KChIP1b in Xenopus oocytes; conditions: 10 µM AA, 10 min
T3 sequence (Q63881 1-630 K318R): T1 sequence (Q63881 1-630 L313F) with F313L, K318R
Summary of the method: as §1

sensitivity to AA [1]: retained its sensitivity to AA
V1/2 of conductance-voltage curve with AA ([2]; 10 µM AA): −19.1 mV
slope factor (k) of Boltzmann fit with AA ([2]; 10 µM AA): 8.4
Kd ([2]; fitted Kd for AA inhibition of peak current, Hill equation, nH = 1, +40 mV): 45.7 µM
inhibition of peak K+ current by AA, effect of mutation [4]: preserved the strong inhibition by AA
Structure (SMILES): CCCCC/C=C\C/C=C\C/C=C\C/C=C\CCCC(=O)O [AA, arachidonic acid]
modulation of Kv1.2/2.1 K+ currents by AA [3]: not modulated by AA
increase in current ([3]; n = 8, +110 mV test potential): 1.1 ± 2.1%
